Compound activity from PubChem BioAssay.
C2C12 statin – suppressors of simvastatin-induced myotoxicity in C2C12 myotubes | ATP luminescence, 48 h; scaled: DMSO 0, geranylgeraniol control 100 | AID 602340 | rescue of ATP level, % at 7.49 µM | 330,000 compounds, 0.78% hits;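 active = mean ATP rescue above about 67%, or every replicate alone reaching that limit, limit read from the data, passing the limit was not always enough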;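 also: myotubes were challenged with 10 µM simvastatin during compound exposure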
Mot1-301 SUMO – blocks SUMOylation pathway, rescuing yeast Mot1-301 growth | S. cerevisiae Mot1-301 growth rescue, ATP luminescence, 38.5C; percent above DMSO median, 100 means doubled | growth rescue, % at 18.8 µM | 320,000 compounds, 1% hits | AID 2716;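 active = every valid replicate shows activation above 250% relative to neutral control wells; inactive = the rest, any valid replicate at or below 250%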;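 also: OY570 slx delta 5 strain wells were the positive control but not used for scaling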
APOBEC3A inh – human APOBEC3A DNA deaminase inhibition; recombinant A3A, FAM/TAMRA ssDNA deamination fluorescence; inhibition, % at 20 µM; 330,000 compounds, 0.41% hits;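 active = at least 40% inhibition at 20 µM here, with at most 30% in a related deaminase screen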;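 also: plate controls were A3A with DMSO for no effect and wells lacking A3A enzyme for full effect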
A3G deaminase – blocks human APOBEC3G single-stranded DNA deamination; 330,000 compounds, 0.28% hits; recombinant A3G, ssDNA deamination FAM/TAMRA fluorescence; Q9HC16; inhibition, % at 20 µM;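 active = inhibition of at least 40% at 20 µM, with no more than 30% in the related APOBEC3A deaminase screen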;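 also: plate controls were DMSO wells with A3G for no effect and wells lacking A3G enzyme for full effect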
Target sequence (Q9HC16 whole entry, looked up): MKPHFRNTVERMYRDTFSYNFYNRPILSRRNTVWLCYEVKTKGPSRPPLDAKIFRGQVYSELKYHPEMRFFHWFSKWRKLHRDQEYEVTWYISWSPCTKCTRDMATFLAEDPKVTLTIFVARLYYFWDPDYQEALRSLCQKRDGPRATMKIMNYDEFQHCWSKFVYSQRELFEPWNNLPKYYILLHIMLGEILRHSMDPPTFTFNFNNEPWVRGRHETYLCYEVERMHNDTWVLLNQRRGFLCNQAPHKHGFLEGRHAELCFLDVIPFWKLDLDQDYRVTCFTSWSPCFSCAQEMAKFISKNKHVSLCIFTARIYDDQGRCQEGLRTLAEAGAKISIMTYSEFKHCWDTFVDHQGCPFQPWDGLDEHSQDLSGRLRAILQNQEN
ARFGAP1 inh – inhibitors of rat ARFGAP1; Q62848; Arfgap1-stimulated ARF1 GTP hydrolysis, GDP FP detection; inhibition, % at 16.5 µM; 360,000 compounds, 0.26% hits; AID 651572;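 active = inhibition above a per-plate limit, mean inhibition of low control wells plus 3 SD, cut at about 25% in these data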;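 also: 0% = DMSO wells with enzyme and 100% = wells lacking Arfgap1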
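Replicates: Single well per compound | Assay system: Truncated rat Arfgap1 GAP domain | Control set: No-Arfgap1 wells (100%) versus DMSO full-reaction wells (0%) | Times: Enzyme reaction 120 min at 25 °C after 20 min preincubation | Reagent: Human ARF1(Δ1-17)-GTP substrate | Measured by: Tracer-displacement fluorescence polarization with EDTA stop, 620/688 nm | Measure: Percent inhibition of Arfgap1-stimulated GTP hydrolysis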
ASAP1 inh – inhibitors of human ASAP1 ArfGAP activity. Q9ULH1. ASAP1-stimulated ARF1 GTP hydrolysis, GDP FP detection. inhibition, % at 16.5 µM. 360,000 compounds, 0.19% hits. AID 624377; in the data active = inhibition above about 25%;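 also: 0% = vehicle with enzyme and substrate and 100% = no enzyme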
Active calls of the source: *; · = no result shown. Shown are actives, neighbours in structure and some others; about 2.1% of the full set was active somewhere.

SMILES	C2C12 statin	Mot1-301 SUMO	APOBEC3A inh	A3G deaminase	ARFGAP1 inh	ASAP1 inh
Cc1cc(C)nc(/N=C2\NC(=O)CC(C(=O)O)N2c2ccc(Cl)cc2)n1 (stereo not given)	70*	1	4	2	-8	-10
Cc1nn(-c2ccccc2)c(-c2ccccc2[N+](=O)[O-])c1CC#N	·	·	·	·	-4	-15
COc1ccccc1CC(=O)Nc1ccccc1C(=O)O	1	2	3	2	-4	2
N#CCCN1CCNCC1	132*	108	4	4	-3	-6
Cn1c(/N=C/c2c(O)ccc3ccccc23)nc2ccccc21	75*	-5	·	·	6	-1
O=C(NCc1ccco1)C(c1ccccc1)N(C(=O)Cc1cccs1)c1ccccc1 (stereo not given)	125*	-1	-3	-7	9	14
C[C@H](CO)N1C[C@H](C)[C@@H](CN(C)S(=O)(=O)c2ccccc2)Oc2ccc(NS(C)(=O)=O)cc2CC1=O	-33	·	·	·	·	·
O=C(Nc1ccc(F)cc1F)NC1CC(=O)N(Cc2ccccc2)C1 (stereo not given)	86*	8	3	-2	-6	-10
CC1(Cc2ccccc2OC(F)(F)F)C(=O)Nc2ccc(S(=O)(=O)NC3CCCCC3)cc21 (stereo not given)	132*	·	·	·	5	-2
CO[C@H]1CN(C)C(=O)c2ccc(NC(C)=O)cc2OC[C@H](C)N(C(=O)C2CCOCC2)C[C@H]1C	5	·	·	·	·	·
CO[C@H]1CN(C)C(=O)c2cc(NC(=O)c3ccno3)ccc2OC[C@@H](C)NC[C@H]1C	-3	·	·	·	·	·
C/C=C/c1cnc2c(c1)C(=O)N([C@@H](C)CO)C[C@H](C)[C@@H](CN(C)C(=O)CN1CCOCC1)O2	7	·	·	·	·	·
O=C(O)c1ccccc1C(=O)NNc1ccc(F)cc1	·	267*	-4	7	-1	5
C[C@@H]1CN([C@H](C)CO)C(=O)Cc2cc(NC(=O)Nc3ccc(C(F)(F)F)cc3)ccc2O[C@H]1CN(C)S(C)(=O)=O	19	·	·	·	·	·
O=[N+]([O-])c1ccc(N2CCN(c3ccccc3Cl)CC2)cn1	-1	-10	1	-4	-2	6
COc1ccc(-n2c(C)cc(C)c(C(C)=O)c2=S)cc1	·	-10	-3	1	7	18
O=C(NCCCN1CCc2ccccc2C1)Nc1ccc(Cl)cc1	87*	3	-5	-4	-3	5
CCCN(C)C[C@@H]1Oc2cc(C#Cc3cccnc3)ccc2S(=O)(=O)N([C@@H](C)CO)C[C@@H]1C	2	·	·	·	·	·
COc1ccc(NC(=O)Nc2ccc3c(c2)C(=O)N([C@H](C)CO)C[C@@H](C)[C@@H](CN(C)Cc2ccc(C(F)(F)F)cc2)OCCCC[C@H](C)O3)cc1	158*	·	·	·	·	·
CC(=O)Cn1c(=O)oc2ccccc21	6	-23	2	3	-1	8
CCC(=O)Nc1ccc2c(c1)C(=O)N(C)C[C@@H](OC)[C@@H](C)CN(Cc1ccccc1C(=O)O)[C@@H](C)CO2	-5	·	·	·	·	·
CC(C)CCOc1ccc(Cl)cc1CN1CCOCC1	2	313*	1	4	-3	-7
COCc1c(C(=O)OC)nnn1-c1ccccc1	130*	-34	-4	-7	1	-17
CCOc1ccc(CCNC(=O)COC(=O)COc2ccc(C(=O)CC)cc2)cc1OCC	6	5	3	-6	12	-2
CC1(c2ccccc2)CC(C)(C)N2C(=O)C3(C(C#N)=C(N)Oc4cc(O)ccc43)c3cccc1c32 (stereo not given)	87*	195	-9	-7	-12	1
Cn1c(=O)c([N+](=O)[O-])c(NCc2ccccc2)c2ccccc21	122*	-1	2	-4	-6	-10
Cc1cccc(C)c1NC(=O)/C(C#N)=C/c1cccs1	84*	6	1	-2	-4	6
Cc1ccc(C(=O)Nc2cccc([N+](=O)[O-])c2)cc1S(=O)(=O)Nc1cccc(C(=O)O)c1	·	-12	4	4	-2	4
